High-throughput results from PubChem BioAssay.
SIAE primary = human SIAE inhibition, primary screen; Q9HAT2; SIAE FP-Rh probe binding, fluorescence polarization; actives 0.69% (n = 370,000); AID 1053197; inhibition, % at 9.66 µM;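 active = inhibition above a cutoff: mean of compounds within the control limits plus 3 SD of those, cut at about 17% in these data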
Target sequence (Q9HAT2 whole entry, looked up): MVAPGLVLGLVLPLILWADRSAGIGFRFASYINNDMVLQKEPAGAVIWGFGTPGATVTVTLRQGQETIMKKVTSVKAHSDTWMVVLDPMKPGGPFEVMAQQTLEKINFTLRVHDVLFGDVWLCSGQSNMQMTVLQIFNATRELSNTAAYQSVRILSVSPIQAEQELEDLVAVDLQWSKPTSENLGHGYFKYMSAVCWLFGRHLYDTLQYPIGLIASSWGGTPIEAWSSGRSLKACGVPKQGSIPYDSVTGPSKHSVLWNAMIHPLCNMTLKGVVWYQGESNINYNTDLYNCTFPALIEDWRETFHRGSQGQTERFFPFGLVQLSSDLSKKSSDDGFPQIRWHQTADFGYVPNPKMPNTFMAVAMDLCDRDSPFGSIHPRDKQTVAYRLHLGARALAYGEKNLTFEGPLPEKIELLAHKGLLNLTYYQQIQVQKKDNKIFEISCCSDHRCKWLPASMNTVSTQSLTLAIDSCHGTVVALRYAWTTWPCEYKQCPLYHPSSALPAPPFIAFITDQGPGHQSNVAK
HTRA1 inh = inhibitors of human serine peptidase HTRA1 | actives 0.5% (n = 340,000) | recombinant HTRA1, FP-rhodamine activity-based probe, fluorescence polarization | AID 504803 | Q92743 | inhibition, % at 5.96 µM; in the data active = inhibition above about 36%
PME-1 primary = PME-1 (human) inhibition; AID 2130; actives 0.53% (n = 320,000); recombinant PME-1, FP-Rh probe fluorescence polarization; inhibition, % at 5.9 µM; Q9Y570;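 active = inhibition above the campaign mean of all compounds plus 3 SD, cut at about 26% in these data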;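 also: competitive labeling of PME-1 active site by serine hydrolase directed probe; inhibitors block probe labeling so polarization falls and inhibition rises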
TCR-CD3 inh = blocks the human TCR-CD3 interaction; TAMRA-labeled TCR probe fluorescence, biochemical; inhibition, % at 9.4 µM; actives 0.37% (n = 360,000); AID 651800; in the data active = inhibition above about 19%;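 also: recombinant mutant TCR 2C K166C tagged with TAMRA read by polarization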
Fam108B inh = counter-screen for RBBP9 inhibitors: inhibitors of mouse Fam108B; recombinant Fam108B, FP-Rh probe fluorescence polarization; inhibition, % at 9.51 µM; actives 0.33% (n = 300,000);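 active = inhibition above the screen mean inhibition plus 3 SD, computed separately per campaign, cut at about 18% in these data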;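 also: inhibitors lower polarization as less probe binds the enzyme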
ABHD4 inh = inhibitors of mouse ABHD4. actives 0.54% (n = 370,000). inhibition, % at 8.92 µM. purified mABHD4, FP-Rh probe fluorescence polarization. Q8VD66;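 active = inhibition exceeding the mean over every tested compound plus 3 SD, cut at about 30% in these data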
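assay system = mABHD4 protein | compound dosing = single nominal dose of 8.92 µM, 0.89% DMSO final | read-out basis = percent inhibition of probe binding, normalized to plate controls | schedule = Enzyme–compound pre-incubation 45 min, then probe 60 min, both 25 °C | detection = fluorescence polarization, excitation 525 nm, emission 598 nm, BODIPY TMR filters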
SIAE confirm = human SIAE inhibition, confirmation; shares compounds with SIAE primary; SIAE FP-Rh activity-based probe, fluorescence polarization; inhibition, % at 9.66 µM; actives 13% (n = 2,300); AID 1117263;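 active = mean inhibition of the replicates above the hit cutoff set in the primary screen, cut at about 17% in these data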;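 also: inhibitors lower polarization as more probe stays unbound to SIAE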
A number is an active result; – = inactive; · = no result shown. The list is not random: actives were taken first. Their share in the collection is about 1.8%.

SMILES	SIAE primary	HTRA1 inh	PME-1 primary	TCR-CD3 inh	Fam108B inh	ABHD4 inh	SIAE confirm
COc1ccc(C2CC(C)(c3ccc(OC)cc3)Nc3ccccc3N2)cc1 (configuration not stated)	17.1	–	–	–	–	–	–
Cc1ccc(N(CC(=O)NC2CCCC2)C(=O)CCC(=O)Nc2nccs2)cc1C	17.9	–	–	–	–	–	–
O=C(NCc1cccs1)c1ccc(-c2ccc(F)c(F)c2)c2ccoc12	–	·	·	–	·	–	·
Nc1ncnc2c1ncn2[C@@H]1O[C@H](C(=O)NCCc2ccc(F)cc2)[C@@H](O)[C@H]1O	23.2	·	·	–	·	–	22.1
CCc1cc(C(=O)NC2CCCN(Cc3ccccc3F)C2)n(C)n1 (configuration not stated)	–	–	–	–	–	–	·
O=C(Nc1ccccc1)Nc1nnc([C@@H]2C[C@H](O)[C@@H](CO)O2)s1	47	·	·	–	·	–	–
C=Cc1ccc(Cn2c(C)c(C(=O)NCc3ccc(Cl)c(Cl)c3)sc2=O)cc1	–	·	·	–	·	–	·
COC(=O)C1=C(O)/C(=C\c2ccc(CNS(=O)(=O)c3ccc(Cl)cc3)o2)N=C1C	22	–	–	–	–	–	–
CCOC(=O)N/N=C/c1cn(CCCOc2ccc(C)cc2)c2ccccc12	–	–	–	–	–	–	·
COC(=O)[C@H](CC(C)C)N(CCc1cn(Cc2ccccc2)nn1)S(=O)(=O)c1ccc(F)cc1Br	–	·	·	·	·	–	·
O=C(c1ccc(N2C(=O)CCC2=O)cc1)N1CCCSC1=Nc1ccccc1	29	–	·	–	·	–	–
CC1CCN(C(=O)/C(=C\c2ccco2)NC(=O)c2ccccc2)CC1	23	–	–	–	–	–	–
OC1C2(Cc3ccccc3)CN3CCN(C2)CC1(Cc1ccccc1)C3 (configuration not stated)	–	–	–	–	–	–	·
COc1ccccc1CN1CCNC(=O)C1CC(=O)NCCCn1cccn1 (configuration not stated)	40.0	–	–	–	–	–	–
COCCNC(=O)C(c1ccc(O)cc1)N(Cc1ccccc1)C(=O)CCC(=O)Nc1ccccn1 (configuration not stated)	20	–	–	–	–	–	–
COc1ccc(NS(=O)(=O)c2cc(NC(=O)c3cccs3)ccc2N2CCCC2)cc1	26	–	–	–	–	–	–
Cc1ccc(S(=O)(=O)N2CN(Cc3ccco3)c3nc4ccccc4nc32)cc1	–	–	–	–	–	–	·
N#Cc1ccc(CN2CCN(C(=O)c3ccc(S(=O)(=O)N4CCCCCC4)cc3)CC2)cc1	–	–	–	–	·	–	·
CNC(=S)Nc1cccc(C(C)=O)c1	17	–	–	–	–	–	–
Nc1ccc(C(=O)O)cc1S(=O)(=O)O	25	–	–	–	–	–	–
Cc1ccc(Nc2nc(N/N=C/c3c[nH]c4ccccc34)nc(N3CCOCC3)n2)cc1	28	–	–	–	–	–	–
CCCCC(CCC(=O)Nc1cccc([N+](=O)[O-])c1)C(=O)O (configuration not stated)	–	–	–	–	–	–	·
Cc1c(C)n(CCc2ccccc2)c2ncnc(NN)c12	–	–	–	–	–	–	·
COc1ccc(-c2nc(NC(=O)c3ccco3)sc2C)cc1	–	–	·	–	·	–	·
O=C(COC(=O)c1ccc2ncsc2c1)NC(=O)c1ccccc1	–	–	–	–	–	–	·
SMILES	SIAE primary	HTRA1 inh	PME-1 primary	TCR-CD3 inh	Fam108B inh	ABHD4 inh	SIAE confirm
N#CCC(=O)Nc1ccc(C(=O)Nc2cccc(S(=O)(=O)N3CCCC3)c2)cc1	–	–	·	–	·	–	·
COc1ccccc1OCc1ccc(C(=O)N2CCOCC2)o1	20.3	–	–	–	–	–	–
Cc1ccc(-c2nc3ncccn3c2NC(=O)Nc2ccc(F)cc2)cc1	–	·	·	·	·	–	·
CC(=O)N1CCN(c2ccc(NCc3ccc4c(c3)OCO4)cc2)CC1	20	–	–	–	–	–	–
Nc1ccc(C2=Nc3cccc4cccc(c34)N2)cc1	24	–	·	–	·	–	–
CN(Cc1ccc(F)cc1)C(=O)c1cccc(OCc2ccccc2)c1	–	–	–	–	–	–	·
O=C1O/C(=C/c2ccccc2)c2ccccc21	–	–	–	–	–	–	·
O=C(CCl)N1c2ccccc2SCC1c1ccccc1 (configuration not stated)	19	–	–	–	–	–	–
CCOC(=O)/C=C(\C)Sc1cc(O)c2ccccc2c1O	18	–	·	–	·	34	–
O=C1CS(=O)(=O)N(Cc2cccc(F)c2)c2ccc(Br)cc21	–	–	–	–	·	–	·
COc1cc2[nH]c3c(N4CCN(c5ccc(Cl)cc5)CC4)ncnc3c2cc1OC	30	–	28	–	–	–	25
CC(C)[C@H](CO)NC(=O)[C@H]1O[C@@H](n2ccc(=O)[nH]c2=O)[C@H](O)[C@@H]1O	70	·	·	–	·	–	55
CCOC(=O)c1ccc(NS(=O)(=O)c2c(N)n(C)c(=O)n(C)c2=O)cc1	–	–	–	–	–	–	·
O=c1c2ccccc2nc(/C=C/c2cc(Br)ccc2O)n1CCO	–	–	–	–	–	–	·
NC(=O)c1ccsc1NC(=O)COC(=O)c1cnccn1	–	–	–	–	·	–	·
CC(Sc1nnc(NC2CC2)s1)C(=O)Nc1ccc(S(N)(=O)=O)cc1 (configuration not stated)	–	–	·	–	·	–	·
CN(C)c1ccc(-c2nn3c(-c4ccco4)nnc3s2)cc1	–	·	·	·	·	–	·
Cc1ccc(C)c(OCc2nc3ccccc3[nH]2)c1	37	–	–	–	–	–	–
O=C(CCc1ccccc1)N[C@H]1[C@@H](OC(=O)c2cccnc2)CCC[C@@]12C(=O)N(Cc1ccccc1)c1ccccc12	–	·	·	·	·	–	·
CC(=O)NNc1cc(N2CCOCC2)nc(N2CCOCC2)n1	25	–	–	–	–	–	–
COc1cccc(CCNC(=O)CC2C(=O)NCCN2CC(C)(C)C)c1 (configuration not stated)	17	–	–	–	–	–	–
Cc1nccn1-c1ccc(NC(=O)[C@@H](Cc2ccccc2)NC(=O)[C@H]2O[C@@H](n3ccc(=O)[nH]c3=O)[C@H](O)[C@@H]2O)cc1	54	·	·	–	·	–	44
Cc1ccc(NC(=O)CSc2nnc(-c3cc(-c4ccc(Cl)cc4)n[nH]3)n2N)cc1	–	·	·	·	·	–	·
Cc1ccc(C(=O)O)cc1S(=O)(=O)N1CCCC1	–	–	–	–	–	–	·
